Values after ≈ are worked out from the molar mass of the structure shown. Active and inactive are the calls of the source. No cut-off for these calls is given here.
Tests used:
[1] = system: Streptococcus pneumoniae; experiment: Antibacterial activity against Streptococcus pneumoniae DAW30 by micro-broth dilution method; format: functional
[2] = Selectivity index, ratio of IC50 for african green monkey Vero cells to MIC for methicillin- sensitive Staphylococcus aureus 8325 ATCC 35556; format: functional
In short: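 Selectivity index is calculated as the Vero cell cytotoxic IC50 divided by the MIC against the wild-type, drug-sensitive, methicillin-sensitive S. aureus 8325 (ATCC 35556).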

[3] = system: Staphylococcus aureus; experiment: Antibacterial activity against methicillin-sensitive Staphylococcus aureus 8325 ATCC 35556 by micro-broth dilution method; format: functional
[4] = system: Enterococcus faecalis; experiment: Antibacterial activity against Enterococcus faecalis ATCC 33186 by microbroth dilution method; format: functional
[5] = system: Escherichia coli; experiment: Antibacterial activity against Escherichia coli by micro-broth dilution method; format: functional
[6] = system: Vero; experiment: Cytotoxicity against african green monkey Vero cells after 72 hrs by MTT proliferation assay; format: cell-based; settings: Chlorocebus sabaeus
In short: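 IC50 is taken as the concentration that lowers Vero kidney cell viability by 50%.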

[7] = system: Mycobacterium tuberculosis; experiment: Antimycobacterial activity against Mycobacterium tuberculosis H37Rv after 7 days by micro-broth dilution method; format: functional; settings: for MIC: 168 h
[8] = system: Cutibacterium acnes; experiment: Antibacterial activity against Propionibacterium acnes ATCC 6919 by micro-broth dilution method; format: functional
[9] = system: Bacillus subtilis; experiment: Antibacterial activity against Bacillus subtilis ATCC 23857 by microbroth dilution method; format: functional
[10] = system: Pseudomonas aeruginosa; experiment: Antibacterial activity against Pseudomonas aeruginosa by micro-broth dilution method; format: functional
[11] = system: Bacillus anthracis; experiment: Antibacterial activity against Bacillus anthracis Sterne 34F2 by micro-broth dilution method; format: functional
[12] = system: Streptococcus pyogenes; experiment: Antibacterial activity against Streptococcus pyogenes ATCC 700294 by micro-broth dilution method; format: functional
[13] = system: Staphylococcus aureus; experiment: Antibacterial activity against methicillin-resistant Staphylococcus aureus ATCC 33591 by micro-broth dilution method; format: functional

| SMILES | MIC [1] [µg/mL] | Ratio [2] | MIC [3] [µg/mL] | MIC [4] [µg/mL] | MIC [5] [µg/mL] | IC50 [6] [µg/mL] | MIC [7] [µg/mL] | MIC [8] [µg/mL] | MIC [9] [µg/mL] | MIC [10] [µg/mL] | MIC [11] [µg/mL] | MIC [12] [µg/mL] | MIC [13] [µg/mL] | further results |
| --- | --- | --- | --- | --- | --- | --- | --- | --- | --- | --- | --- | --- | --- | --- |
| CCCCCCCCCCN1C(=O)/C(=C(/C)O)C(=O)[C@@H]1C(C)C | 6.25 (≈ 19.3 µM) | 8.8 | 0.8 (≈ 2.47 µM) | 0.8 (≈ 2.47 µM) | > 200 | 7 (≈ 21.6 µM) | 12.5 (≈ 38.6 µM) | 0.4 (≈ 1.24 µM) | 0.4 (≈ 1.24 µM) | > 200 | 0.8 (≈ 2.47 µM) | 25 (≈ 77.3 µM) | 0.8 (≈ 2.47 µM) | – |
| CCC(C)[C@H]1C(=O)/C(=C(\C)O)C(=O)N1Cc1ccccc1 (some centres not stated) | 50 (≈ 174 µM) | 4.2 | 6.25 (≈ 21.7 µM) | 6.25 (≈ 21.7 µM) | > 200 | 26.3 (≈ 91.5 µM) | 50 (≈ 174 µM) | 6.25 (≈ 21.7 µM) | 25 (≈ 87 µM) | > 200 | 3.12 (≈ 10.9 µM) | > 200 | 6.25 (≈ 21.7 µM) | – |
| CCCCCCCCCCN1C(=O)/C(=C(/C)O)C(=O)[C@@H]1CC(C)C | 6.25 (≈ 18.5 µM) | 36.8 | 0.4 (≈ 1.19 µM) | 1.6 (≈ 4.74 µM) | > 200 | 14.7 (≈ 43.6 µM) | 12.5 (≈ 37 µM) | 0.8 (≈ 2.37 µM) | 0.8 (≈ 2.37 µM) | > 200 | 0.8 (≈ 2.37 µM) | 50 (≈ 148 µM) | 0.8 (≈ 2.37 µM) | – |
| CCCCN1C(=O)/C(=C(/C)O)C(=O)[C@@H]1CC(C)C | 100 (≈ 395 µM) | 81.4 | 3.12 (≈ 12.3 µM) | 1.6 (≈ 6.32 µM) | > 200 | 254 (≈ 1000 µM) | 100 (≈ 395 µM) | 0.8 (≈ 3.16 µM) | 6.25 (≈ 24.7 µM) | > 200 | 12.5 (≈ 49.3 µM) | > 200 | 6.25 (≈ 24.7 µM) | – |
| CC(C)=CCCC(C)CCN1C(=O)/C(=C(/C)O)C(=O)[C@@H]1CC(C)C (some centres not stated) | 3.25 (≈ 9.69 µM) | 18.3 | 0.4 (≈ 1.19 µM) | 0.8 (≈ 2.38 µM) | > 200 | 7.3 (≈ 21.8 µM) | 200 (≈ 596 µM) | 0.4 (≈ 1.19 µM) | 0.8 (≈ 2.38 µM) | > 200 | 0.4 (≈ 1.19 µM) | 25 (≈ 74.5 µM) | 0.8 (≈ 2.38 µM) | – |
| CCCCCCCCCCN1C(=O)/C(=C(/C)O)C(=O)[C@@H]1Cc1ccccc1 | 12.5 (≈ 33.6 µM) | 105.5 | 0.2 (≈ 0.538 µM) | 0.8 (≈ 2.15 µM) | > 200 | 21.1 (≈ 56.8 µM) | 50 (≈ 135 µM) | 0.4 (≈ 1.08 µM) | 0.4 (≈ 1.08 µM) | > 200 | 0.2 (≈ 0.538 µM) | 50 (≈ 135 µM) | 0.8 (≈ 2.15 µM) | – |
| C/C(O)=C1\C(=O)[C@H](CC(C)C)N(Cc2ccc(F)cc2)C1=O | 50 (≈ 164 µM) | 2.2 | 12.5 (≈ 40.9 µM) | 50 (≈ 164 µM) | > 200 | 27.8 (≈ 91 µM) | 100 (≈ 327 µM) | 6.25 (≈ 20.5 µM) | 25 (≈ 81.9 µM) | > 200 | 12.5 (≈ 40.9 µM) | 100 (≈ 327 µM) | 25 (≈ 81.9 µM) | – |
| N#CC1=C(O)[C@@H](Cc2ccccc2)N(Cc2ccccc2)C1=O | – | – | – | – | > 200 | – | – | – | – | > 200 | – | – | – | Activity [1]: inactive; Activity [3]: inactive; Activity [4]: inactive; Activity [7]: inactive; Activity [8]: inactive; Activity [9]: inactive; Activity [11]: inactive; Activity [12]: inactive; Activity [13]: inactive |
| C/C(O)=C1\C(=O)[C@@H](CC(C)C)N(Cc2ccc(F)cc2)C1=O | 25 (≈ 81.9 µM) | 2.8 | 12.5 (≈ 40.9 µM) | 50 (≈ 164 µM) | > 200 | 35.3 (≈ 116 µM) | 100 (≈ 327 µM) | 12.5 (≈ 40.9 µM) | 12.5 (≈ 40.9 µM) | > 200 | 12.5 (≈ 40.9 µM) | 100 (≈ 327 µM) | 12.5 (≈ 40.9 µM) | – |
| C/C(O)=C1\C(=O)[C@H](CC(C)C)N(Cc2ccc(-c3ccccc3)cc2)C1=O | 12.5 (≈ 34.4 µM) | 98.5 | 0.2 (≈ 0.55 µM) | 0.8 (≈ 2.2 µM) | > 200 | 19.7 (≈ 54.2 µM) | 50 (≈ 138 µM) | 0.2 (≈ 0.55 µM) | 0.4 (≈ 1.1 µM) | > 200 | 0.4 (≈ 1.1 µM) | 25 (≈ 68.8 µM) | 0.8 (≈ 2.2 µM) | – |
| N#CC1=C(O)[C@H](Cc2ccccc2)N(Cc2ccccc2)C1=O | – | – | – | – | > 200 | – | – | – | – | > 200 | – | – | – | Activity [1]: inactive; Activity [3]: inactive; Activity [4]: inactive; Activity [7]: inactive; Activity [8]: inactive; Activity [9]: inactive; Activity [11]: inactive; Activity [12]: inactive; Activity [13]: inactive |
| CCN1C(=O)/C(=C(/C)O)C(=O)[C@@H]1Cc1ccccc1 | > 200 | – | 200 (≈ 771 µM) | > 200 | > 200 | – | > 200 | 100 (≈ 386 µM) | > 200 | > 200 | 50 (≈ 193 µM) | > 200 | > 200 | – |
| C/C(O)=C1\C(=O)[C@H](CC(C)C)N(CC2=CCC3CC2C3(C)C)C1=O (some centres not stated) | 50 (≈ 151 µM) | 22.1 | 1.6 (≈ 4.83 µM) | 1.6 (≈ 4.83 µM) | > 200 | 35.4 (≈ 107 µM) | 100 (≈ 302 µM) | 0.8 (≈ 2.41 µM) | 1.6 (≈ 4.83 µM) | > 200 | 0.8 (≈ 2.41 µM) | 25 (≈ 75.4 µM) | 1.6 (≈ 4.83 µM) | – |
| C/C(O)=C1\C(=O)[C@H](Cc2ccccc2)N(Cc2ccccc2)C1=O | 100 (≈ 311 µM) | 6.1 | 12.5 (≈ 38.9 µM) | 100 (≈ 311 µM) | > 200 | 75.7 (≈ 236 µM) | > 200 | 12.5 (≈ 38.9 µM) | 25 (≈ 77.8 µM) | > 200 | 25 (≈ 77.8 µM) | > 200 | 25 (≈ 77.8 µM) | – |
| CCCCCCCCCCN1C(=O)C(C#N)=C(O)[C@@H]1CC(C)C | – | – | – | – | > 200 | – | 3.12 (≈ 9.74 µM) | – | – | > 200 | – | – | – | – |
| COc1cccc(CN2C(=O)C(C#N)=C(O)[C@@H]2CC(C)C)c1 | – | – | – | – | > 200 | – | – | – | – | > 200 | – | – | – | Activity [1]: inactive; Activity [3]: inactive; Activity [4]: inactive; Activity [7]: inactive; Activity [8]: inactive; Activity [9]: inactive; Activity [11]: inactive; Activity [12]: inactive; Activity [13]: inactive |
| CC(C)C[C@H]1C(O)=C(C#N)C(=O)N1Cc1ccc(F)cc1 | – | – | – | – | > 200 | – | – | – | – | > 200 | – | – | – | Activity [1]: inactive; Activity [3]: inactive; Activity [4]: inactive; Activity [7]: inactive; Activity [8]: inactive; Activity [9]: inactive; Activity [11]: inactive; Activity [12]: inactive; Activity [13]: inactive |
| COc1cccc(CN2C(=O)/C(=C(/C)O)C(=O)[C@@H]2CC(C)C)c1 | 50 (≈ 158 µM) | 3.2 | 12.5 (≈ 39.4 µM) | 100 (≈ 315 µM) | > 200 | 40 (≈ 126 µM) | 100 (≈ 315 µM) | 12.5 (≈ 39.4 µM) | 25 (≈ 78.8 µM) | > 200 | 25 (≈ 78.8 µM) | 200 (≈ 630 µM) | 25 (≈ 78.8 µM) | – |
| CCCCCCCCCCN1C(=O)/C(=C(/C)O)C(=O)[C@H]1CC(C)C | 6.25 (≈ 18.5 µM) | 15.8 | 0.4 (≈ 1.19 µM) | 1.6 (≈ 4.74 µM) | > 200 | 6.3 (≈ 18.7 µM) | 25 (≈ 74.1 µM) | 0.8 (≈ 2.37 µM) | 0.8 (≈ 2.37 µM) | > 200 | 0.8 (≈ 2.37 µM) | 50 (≈ 148 µM) | 0.8 (≈ 2.37 µM) | – |
| CC(C)C[C@@H]1C(O)=C(C#N)C(=O)N1Cc1ccc(F)cc1 | – | – | – | – | > 200 | – | – | – | – | > 200 | – | – | – | Activity [1]: inactive; Activity [3]: inactive; Activity [4]: inactive; Activity [7]: inactive; Activity [8]: inactive; Activity [9]: inactive; Activity [11]: inactive; Activity [12]: inactive; Activity [13]: inactive |
| CCC(C)[C@H]1C(O)=C(C#N)C(=O)N1Cc1ccccc1 (some centres not stated) | – | – | – | – | > 200 | – | – | – | – | > 200 | – | – | – | Activity [1]: inactive; Activity [3]: inactive; Activity [4]: inactive; Activity [7]: inactive; Activity [8]: inactive; Activity [9]: inactive; Activity [11]: inactive; Activity [12]: inactive; Activity [13]: inactive |
| C/C(O)=C1\C(=O)[C@@H](Cc2ccccc2)N(Cc2ccccc2)C1=O | 50 (≈ 156 µM) | 3.2 | 25 (≈ 77.8 µM) | 100 (≈ 311 µM) | > 200 | 80.6 (≈ 251 µM) | > 200 | 25 (≈ 77.8 µM) | 25 (≈ 77.8 µM) | > 200 | 25 (≈ 77.8 µM) | 200 (≈ 622 µM) | 25 (≈ 77.8 µM) | – |

Source: ChEMBL document CHEMBL1141572, “N-substituted 3-acetyltetramic acid derivatives as antibacterial agents” (J Med Chem, 2008)
